{"source": "ChEMBL document CHEMBL2321676", "about": "“Antimalarial and Structural Studies of Pyridine-containing Inhibitors of 1-Deoxyxylulose-5-phosphate Reductoisomerase” (ACS Med Chem Lett, 2013)", "key": {"[1]": {"test": "Selectivity index, ratio of EC50 for human WI38 cells to EC50 for Plasmodium falciparum", "type": "toxicity, cell-based, WI-38", "settings": "read-out: Ratio EC50"}, "[2]": {"test": "Inhibition of Escherichia coli recombinant DXR using DXP as substrate preincubated for 5 mins"}, "Plasmodium falciparum [3]": {"tested_on": "Plasmodium falciparum", "test": "Antimalarial activity against Plasmodium falciparum Dd2 after 3 days by SYBR green I assay", "type": "functional, organism-based", "settings": "Dd2, 72 h"}, "WI-38": {"tested_on": "WI-38", "test": "Cytotoxicity against human WI38 cells after 48 hrs by MTS assay", "type": "cell-based", "settings": "WI-38, 48 h"}, "Plasmodium falciparum [4]": {"tested_on": "Plasmodium falciparum", "test": "Antimalarial activity against Plasmodium falciparum 3D7 after 3 days by SYBR green I assay", "type": "functional, organism-based", "settings": "3D7, 72 h"}, "[5]": {"test": "Inhibition of Plasmodium falciparum recombinant DXR using DXP as substrate preincubated for 5 mins", "method_in_brief": "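Recombinant P. falciparum DXR. Inhibition is expressed as Ki.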"}, "Plasmodium falciparum [6]": {"tested_on": "Plasmodium falciparum", "test": "Ratio of fosmidomycin Ki to compound Ki for Plasmodium falciparum recombinant DXR"}, "[7]": {"test": "Half life in plasma (unknown origin)", "type": "ADME, cell-free", "settings": "unidentified"}}}
{"smiles": "O=CN(O)CCC(c1cccnc1)P(=O)(O)O", "note": "(stereo unspecified)", "values": [{"measurement": "selectivity ratio", "setting": "[1]", "result": "> 1700"}, {"measurement": "Ki", "setting": "[2]", "result": 87, "unit": "nM"}, {"measurement": "EC50", "setting": "Plasmodium falciparum [3]", "result": 180, "unit": "nM"}, {"measurement": "EC50", "setting": "WI-38", "result": "> 300000", "unit": "nM"}, {"measurement": "EC50", "setting": "Plasmodium falciparum [4]", "result": 340, "unit": "nM"}, {"measurement": "Ki", "setting": "[5]", "result": 13, "unit": "nM"}]}
{"smiles": "CC(=O)N(O)CCC(c1ccccc1)P(=O)(O)O", "note": "(stereo unspecified)", "values": [{"measurement": "EC50", "setting": "Plasmodium falciparum [3]", "result": 1700, "unit": "nM"}, {"measurement": "EC50", "setting": "Plasmodium falciparum [4]", "result": 3500, "unit": "nM"}]}
{"smiles": "CCN(CC)CCCC(C)Nc1ccnc2cc(Cl)ccc12", "note": "(stereo unspecified) [CHLOROQUINE]", "values": [{"measurement": "EC50", "setting": "Plasmodium falciparum [3]", "result": 120, "unit": "nM"}, {"measurement": "EC50", "setting": "Plasmodium falciparum [4]", "result": 21, "unit": "nM"}]}
{"smiles": "O=CN(O)CCC(c1ccncc1)P(=O)(O)O", "note": "(stereo unspecified)", "values": [{"measurement": "selectivity ratio", "setting": "[1]", "result": "> 1700"}, {"measurement": "Ki", "setting": "[2]", "result": 35, "unit": "nM"}, {"measurement": "EC50", "setting": "Plasmodium falciparum [3]", "result": 170, "unit": "nM"}, {"measurement": "EC50", "setting": "WI-38", "result": "> 300000", "unit": "nM"}, {"measurement": "EC50", "setting": "Plasmodium falciparum [4]", "result": 180, "unit": "nM"}, {"measurement": "Ratio Ki", "setting": "Plasmodium falciparum [6]", "result": 2.4}, {"measurement": "Ki", "setting": "[5]", "result": 8.9, "unit": "nM"}]}
{"smiles": "O=CN(O)CCCP(=O)(O)O", "note": "[FOSMIDOMYCIN]", "values": [{"measurement": "EC50", "setting": "Plasmodium falciparum [3]", "result": 440, "unit": "nM"}, {"measurement": "EC50", "setting": "Plasmodium falciparum [4]", "result": 1170, "unit": "nM"}, {"measurement": "half-life", "setting": "[7]", "result": 1, "unit": "h"}]}
{"smiles": "CC(=O)N(O)CCC(c1ccncc1)P(=O)(O)O", "note": "(stereo unspecified)", "values": [{"measurement": "selectivity ratio", "setting": "[1]", "result": "> 1700"}, {"measurement": "Ki", "setting": "[2]", "result": 82, "unit": "nM"}, {"measurement": "EC50", "setting": "Plasmodium falciparum [3]", "result": 460, "unit": "nM"}, {"measurement": "EC50", "setting": "WI-38", "result": "> 300000", "unit": "nM"}, {"measurement": "EC50", "setting": "Plasmodium falciparum [4]", "result": 630, "unit": "nM"}, {"measurement": "Ratio Ki", "setting": "Plasmodium falciparum [6]", "result": 1.6}, {"measurement": "Ki", "setting": "[5]", "result": 13, "unit": "nM"}]}
{"smiles": "O=CN(O)CCC(c1ccccc1)P(=O)(O)O", "note": "(stereo unspecified)", "values": [{"measurement": "Ki", "setting": "[2]", "result": 1500, "unit": "nM"}, {"measurement": "Ki", "setting": "[5]", "result": 480, "unit": "nM"}]}
{"smiles": "CC(=O)N(O)CCC(c1cccnc1)P(=O)(O)O", "note": "(stereo unspecified)", "values": [{"measurement": "selectivity ratio", "setting": "[1]", "result": "> 1700"}, {"measurement": "Ki", "setting": "[2]", "result": 42, "unit": "nM"}, {"measurement": "EC50", "setting": "Plasmodium falciparum [3]", "result": 310, "unit": "nM"}, {"measurement": "EC50", "setting": "WI-38", "result": "> 300000", "unit": "nM"}, {"measurement": "EC50", "setting": "Plasmodium falciparum [4]", "result": 440, "unit": "nM"}, {"measurement": "Ratio Ki", "setting": "Plasmodium falciparum [6]", "result": 11}, {"measurement": "Ki", "setting": "[5]", "result": 1.9, "unit": "nM"}]}
